Test results from ChEMBL document CHEMBL4364341, “Radiosensitization of Head and Neck Squamous Cell Carcinoma (HNSCC) by a Podophyllotoxin” (ACS Med Chem Lett, 2019).
Activity calls are given as the source filed them. The rule behind the calls is not given here.

Key:
[1] = test system: SCC-25; test: Antiproliferative activity against human SCC25 cells assessed as fractional inhibition at 0.5 uM after 6 days in absence of irradiation by MTT assay; assay type: functional
Summary of the method: (§1)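 FaDu or SCC-25 cells were grown in DMEM with 10% FBS at 37 °C and 5% CO2. They were seeded at 1000 cells/well in 96-well plates for 24 h, then dosed with compound (fresh DMSO stock diluted in medium) or vehicle. After 1 h, X-rays were given with a sliding 5 mm lead shield, so one plate held 0, 2.5, 5 and 10 Gy columns. After 6 days, MTT (0.5 mg/mL, 45 min) was added, then DMSO, and A570 was read. Values were normalised to the unirradiated vehicle control. Fractional inhibition = 1 − surviving fraction.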

[2] = test system: FaDu; test: Synergistic induction of apoptosis in human FADU cells at 0.5 uM followed irradiation with 5Gy IR incubated for 48 hrs by annexin V FITC and propidium iodide staining based flow cytometry; assay type: functional
Summary of the method: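 FaDu or SCC-25 cells, untreated, given 5 Gy IR, drug, or both. Apoptotic cells measured by annexin V flow cytometry 48 h after treatment. Percentage compared with control by t test.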

[3] = test system: FaDu; test: Synergistic antiproliferative activity against human FADU cells assessed as fractional inhibition at 0.5 uM preincubated for 1 hr followed by irradiation with 10 Gy IR and measured after 6 days by MTT assay (reference value: 0.388); assay type: functional; summary of the method: as §1
[4] = test system: FaDu; test: Antiproliferative activity against human FADU cells assessed as reduction in cell viability at 1 uM after 6 days by MTT assay relative to control; assay type: functional; conditions: 144 h; summary of the method: as §1
[5] = test system: FaDu; test: Synergistic antiproliferative activity against human FADU cells assessed as fractional inhibition at 0.005 uM preincubated for 1 hr followed by irradiation with 10 Gy IR and measured after 6 days by MTT assay (reference value: 0.388); assay type: functional; summary of the method: as §1
[6] = test system: SCC-25; test: Synergistic antiproliferative activity against human SCC25 cells assessed as fractional inhibition at 0.05 uM preincubated for 1 hr followed by irradiation with 2.5 Gy IR and measured after 6 days by MTT assay (reference value: 0.011); assay type: functional
Summary of the method: (§2)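 SCC-25 cells seeded 1000/well in 96-well plates in DMEM/10% FBS and left 24 h. Drug or vehicle added, then after 1 h X-irradiated to 2.5, 5 or 10 Gy on one plate using a shifted lead shield. Plates incubated 6 days, then MTT (0.5 mg/mL, 45 min), DMSO solubilisation, absorbance at 570 nm. Fractional inhibition = 1 − fraction of surviving cells.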

[7] = test system: SCC-25; test: Synergistic induction of cell cycle arrest in human SCC25 cells at 0.5 uM followed by irradiation with 5Gy IR incubated for 6 hrs by propidium iodide staining based flow cytometry; assay type: functional
Summary of the method: (§3)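 FaDu or SCC-25 cells, untreated, given 5 Gy IR, drug, or drug plus 5 Gy. Cell-cycle distribution by propidium iodide staining and flow cytometry at 6 h and 24 h after treatment. G0/G1, S and G2/M fractions compared with control by t test.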

[8] = test system: FaDu; test: Inhibition of colony formation in human FADU cells incubated for 10 to 14 days by crystal violet staining based assay; assay type: functional, cell-based
[9] = test system: FaDu; test: Synergistic antiproliferative activity against human FADU cells assessed as fractional inhibition at 0.005 uM preincubated for 1 hr followed by irradiation with 5 Gy IR and measured after 6 days by MTT assay (reference value: 0.097); assay type: functional; summary of the method: as §1
[10] = test system: SCC-25; test: Antiproliferative activity against human SCC25 cells assessed as fractional inhibition at 5 uM after 6 days in absence of irradiation by MTT assay; assay type: functional; summary of the method: as §1
[11] = test system: FaDu; test: Induction of cell cycle arrest in human FADU cells at 0.5 uM by propidium iodide staining based flow cytometry; assay type: functional
Summary of the method: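 Cell-cycle distribution was measured by propidium iodide staining and flow cytometry. Readings were taken 6 and 24 h after compound alone, 5 Gy IR alone, or the combination, against control.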

[12] = test system: FaDu; test: Induction of apoptosis in human FADU cells assessed as decrease in Bcl2 at 0.5 uM incubated for 48 hrs by immunoblot analysis; assay type: functional, cell-based
Summary of the method: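 FaDu cells received compound at 0.5 μM, 5 Gy IR, or both. After 48 h, lysates were immunoblotted for NRF2, cyclin B1, CDK1, Bax and Bcl-2. Membranes were then stripped and reprobed for β-actin as the loading control.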

[13] = test system: FaDu; test: Synergistic antiproliferative activity against human FADU cells assessed as fractional inhibition at 0.05 uM preincubated for 1 hr followed by irradiation with 2.5 Gy IR and measured after 6 days by MTT assay (reference value: 0.131); assay type: functional; summary of the method: as §1
[14] = test system: SCC-25; test: Synergistic antiproliferative activity against human SCC25 cells assessed as fractional inhibition at 0.5 uM preincubated for 1 hr followed by irradiation with 2.5 Gy IR and measured after 6 days by MTT assay (reference value: 0.011); assay type: functional; summary of the method: as §2
[15] = test system: FaDu; test: Synergistic antiproliferative activity against human FADU cells assessed as fractional inhibition at 0.5 uM preincubated for 1 hr followed by irradiation with 2.5 Gy IR and measured after 6 days by MTT assay (reference value: 0.131); assay type: functional; summary of the method: as §1
[16] = test system: SCC-25; test: Synergistic antiproliferative activity against human SCC25 cells assessed as combination index at 5 uM preincubated for 1 hr followed by irradiation with 5 Gy IR and measured after 6 days by MTT assay; assay type: functional
Summary of the method: (§4)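 SCC-25 cells grown in DMEM with 10% FBS at 37 °C, 5% CO2, seeded 1000 cells/well in 96-well plates and left 24 h. Drug in DMSO, diluted in complete medium, added 1 h before X-irradiation. A movable 5 mm lead shield gave 0, 2.5, 5 or 10 Gy on one plate. After 6 days, MTT readout at 570 nm. Combination index by Chou–Talalay from viability data.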

[17] = test system: SCC-25; test: Synergistic induction of cell cycle arrest in human SCC25 cells assessed as decrease in accumulation at S phase at 0.5 uM followed irradiation with 5Gy IR incubated for 24 hrs by propidium iodide staining based flow cytometry; assay type: functional; summary of the method: as §3
[18] = test system: SCC-25; test: Synergistic antiproliferative activity against human SCC25 cells assessed as combination index at 0.05 uM preincubated for 1 hr followed by irradiation with 2.5 Gy IR and measured after 6 days by MTT assay; assay type: functional; summary of the method: as §4
[19] = test system: FaDu; test: Synergistic antiproliferative activity against human FADU cells assessed as fractional inhibition at 0.5 uM preincubated for 1 hr followed by irradiation with 5 Gy IR and measured after 6 days by MTT assay (reference value: 0.097); assay type: functional; summary of the method: as §1
[20] = test system: SCC-25; test: Synergistic antiproliferative activity against human SCC25 cells assessed as combination index at 0.5 uM preincubated for 1 hr followed by irradiation with 2.5 Gy IR and measured after 6 days by MTT assay; assay type: functional; summary of the method: as §4
[21] = test system: SCC-25; test: Inhibition of cell migration in human SCC25 cells at 0.5 uM incubated for 12 and 24 hrs by microscopic analysis; assay type: functional, cell-based
Summary of the method: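 Scratch assay: 10^5 cells/well were grown to confluence in 12-well plates, with mitomycin C to block proliferation. Cells were treated with compound for 24 h, with or without 5 Gy IR, then scratched with a pipette tip, washed with PBS and given fresh medium. Imaging was at 0, 6, 12 and 24 h. % migration = gap decrease relative to the 0 h gap.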

SMILES: COc1ccc2c(c1)N(CCO)C1=C(C(=O)OC1)C2c1ccccc1 (stereo unspecified)
- fractional inhibitory concentration index (FICI) [1]: 0.361
- fold change (FC) [2]: 3
- fractional inhibitory concentration index (FICI) [3]: 0.613
- inhibition at 1 µM [4]: 20%
- fractional inhibitory concentration index (FICI) [5]: 0.346
- fractional inhibitory concentration index (FICI) [6]: 0.74
- Activity [7]: inactive
- IC50 [8]: 6.5 µM
- fractional inhibitory concentration index (FICI) [9]: 0.136
- fractional inhibitory concentration index (FICI) [10]: 0.744
- Activity [11]: inactive
- Activity [12]: Active
- fractional inhibitory concentration index (FICI) [13]: 0.383
- fractional inhibitory concentration index (FICI) [14]: 0.452
- fractional inhibitory concentration index (FICI) [15]: 0.443
- CI [16]: 0.652
- Activity [17]: Active
- CI [18]: 0.835
- fractional inhibitory concentration index (FICI) [19]: 0.425
- CI [20]: 0.386
- inhibition [21]: inactive
